Source: ChEMBL document CHEMBL5390271, “Targeting Glial Cells by Organic Anion-Transporting Polypeptide 1C1 (OATP1C1)-Utilizing l-Thyroxine-Derived Prodrugs” (J Med Chem, 2023)

What was measured:
[1] = Chemical stability in Tris-HCI buffer at pH 7.4 at 100 uM and measured after 24 hrs by HPLC analysis; type: physicochemical; conditions: pH 7.4, 24 h
Method in brief: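 Prodrug (100 μM initial, from 10 mM DMSO stock; 2% DMSO) incubated at 37 °C in 50 mM Tris–HCl pH 7.4 for 24 h. Samples taken at intervals, quenched 1:1 with ACN, analysed by HPLC-UV (230–240 nm). Pseudo-first-order t1/2 taken from the slope of log remaining prodrug vs time.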

[2] = Drug uptake in mouse Astrocyte cells expressing OATPIC4/5/6 at 100 uM incubated for 30 mins in presence of naringin by liquid scintillation counter analysis; type: ADME, cell-based; conditions: 0.5 h
Method in brief: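 Astrocytes preincubated 10 min with naringin (100 μM), then incubated with substrate (100 μM) plus naringin in HBSS pH 7.4 for 30 min at 37 °C. Uptake normalized to protein and expressed relative to control; one-way ANOVA with Dunnett's test.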

[3] = Drug uptake in human U-87 MG cells expressing OATPIC1 at 100 uM incubated for 30 mins in presence of diclofenac by HPLC analysis; type: ADME, cell-based; conditions: u-87mg atcc, 0.5 h
Method in brief: (§1)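 U-87MG cells preincubated 10 min with diclofenac or flufenamic acid (100 μM), then co-incubated with the compound (100 μM) plus inhibitor in HBSS pH 7.4 for 30 min at 37 °C. Uptake quantified by HPLC, normalized to protein and expressed as % of control. One-way ANOVA with Dunnett's test; n = 3.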

[4] = Drug uptake in human U-87 MG cells expressing OATPIC1 at 100 uM incubated for 30 mins in presence of flufenamic acid by HPLC analysis; type: ADME, cell-based; conditions: u-87mg atcc, 0.5 h; method in brief: as §1
[5] = Prodrug conversion in human U-87 MG cells expressing OATPIC1 assessed as OATPIC1 mediated drug release at 100 uM incubated for 30 mins by HPLC analysis; type: ADME, cell-based; conditions: u-87mg atcc, 0.5 h
Method in brief: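 U-87MG cells incubated with prodrug at 100 μM for 30 min at 37 °C in HBSS. Released parent drug in cell lysate measured by HPLC and normalized to protein, alongside uptake of the parent drug itself; n = 3–6.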

[6] = Drug uptake in mouse Astrocyte cells expressing OATPIC4/5/6 assessed as Vmax at 200 uM incubated for 30 mins by Michaelis-Menten analysis; type: ADME, cell-based; conditions: 0.5 h
Method in brief: (§2)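 Primary astrocytes from neonatal (P0–2) C57BL/6JOlaHsd pups, microglia removed at day 7, seeded at 10^4 cells/well 3 days before assay. Substrate added at 5–400 μM in HBSS pH 7.4 for 30 min at 37 °C. [3H]-estrone-3-sulfate measured by liquid scintillation and prodrugs by HPLC; normalized to protein. Km/Vmax fitted by Michaelis–Menten.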

[7] = Prodrug conversion in JAXC57BL/6 mouse brain assessed as total amount of prodrug and ketoprofen level at 25 micromol/kg,ip and measured after 30 mins by LC-MS/MS analysis; type: ADME, tissue-based; conditions: in vivo, 0.5 h, dose 25 µmol/kg
Method in brief: (§3)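 Male C57BL/6J mice, seven weeks old, given an ip bolus of 25 μmol/kg. Formulation 2.5 mM in saline with 30% Macrogol 15-hydroxystearate and 3% DMSO. Pentobarbital anaesthesia, then transcardial perfusion with ice-cold saline for 1 min. Whole brain (minus cerebellum and pons) taken at 30 min, homogenized in Tris pH 7.4, ACN-precipitated with labetalol internal standard, and quantified by LC–MS/MS in nmol/g.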

[8] = Drug uptake in JAXC57BL/6 mouse brain at 25 micromol/kg,ip and measured after 30 mins by LC-MS/MS analysis; type: ADME, tissue-based; conditions: in vivo, 0.5 h, dose 25 µmol/kg; method in brief: as §3
[9] = Drug uptake in mouse Astrocyte cells expressing OATPIC4/5/6 at 5 to 400 uM incubated for 30 mins by liquid scintillation counter analysis; type: ADME, cell-based; conditions: 0.5 h, dose 5-400 µM; method in brief: as §2
[10] = Drug uptake in mouse Astrocyte cells expressing OATPIC4/5/6 at pH 4.5 to 8.5 at 100 uM incubated for 30 mins by liquid scintillation counter analysis; type: ADME, cell-based; conditions: pH 4.5, 0.5 h
Method in brief: (§4)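 Mouse primary astrocytes incubated with [3H]-estrone-3-sulfate for 30 min at 37 °C in HBSS at pH 4.5–8.5 (MES or HEPES buffer). At pH 7.4, uptake was also run with choline chloride in place of Na+. Read by liquid scintillation counting and normalized to protein; n = 3 biological replicates.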

[11] = Drug uptake in mouse Astrocyte cells expressing OATPIC4/5/6 at 100 uM incubated for 30 mins in presence of Na+ ions by liquid scintillation counter analysis; type: ADME, cell-based; conditions: 0.5 h; method in brief: as §4
[12] = Drug uptake in mouse Astrocyte cells expressing OATPIC4/5/6 at 100 uM incubated for 30 mins in absence of Na+ ions by liquid scintillation counter analysis; type: ADME, cell-based; conditions: 0.5 h; method in brief: as §4
[13] = Drug uptake in human U-87 MG cells expressing OATPIC1 at 5 to 400 uM incubated for 30 mins by HPLC analysis; type: ADME, cell-based; conditions: u-87mg atcc, 0.5 h, dose 5-400 µM
Method in brief: (§5)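 U-87MG cells seeded at 1 × 10^5/well and used 1 day later. After 10 min preincubation in HBSS pH 7.4 at 37 °C, compounds added at 5–400 μM for 30 min at 37 °C. Cells washed with ice-cold HBSS, lysed in 0.1 M NaOH, acidic-ACN precipitated, analysed by HPLC against a spiked lysate standard curve, and normalized to Bradford protein. Km/Vmax fitted by Michaelis–Menten; n = 3 biological replicates.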

[14] = Drug uptake in human U-87 MG cells expressing OATPIC1 at pH 4.5 to 8.5 at 100 uM incubated for 30 mins by HPLC analysis; type: ADME, cell-based; conditions: u-87mg atcc, pH 4.5, 0.5 h
Method in brief: (§6)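 U-87MG cells incubated with T4 for 30 min at 37 °C in HBSS buffered with HEPES (pH 7.4, 8.5) or MES (pH 4.5–6.5). For Na+-free conditions, choline chloride replaced NaCl at pH 7.4. Lysates analysed by HPLC and normalized to protein; mean ± SD, n = 3 biological replicates.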

[15] = Drug uptake in human U-87 MG cells expressing OATPIC1 at 100 uM incubated for 30 mins in presence of Na+ ions by HPLC analysis; type: ADME, cell-based; conditions: u-87mg atcc, 0.5 h; method in brief: as §6
[16] = Drug uptake in human U-87 MG cells expressing OATPIC1 at 100 uM incubated for 30 mins in absence of Na+ ions by HPLC analysis; type: ADME, cell-based; conditions: u-87mg atcc, 0.5 h; method in brief: as §6
[17] = Drug uptake in human U-87 MG cells expressing OATPIC1 assessed as Vmax at 200 uM incubated for 30 mins by Michaelis-Menten analysis; type: ADME, cell-based; conditions: u-87mg atcc, 0.5 h; method in brief: as §5

Row | Stability [1] | Drug uptake [2] | Drug uptake [3] | Drug uptake [4] | Drug metabolism [5] | SMILES | other results
1 | Stable | Active | Not Active | Active | Metabolite_Detected | COc1ccc2cc([C@H](C)C(=O)Oc3c(I)cc(Oc4c(I)cc(C[C@H](N)C(=O)O)cc4I)cc3I)ccc2c1 | 
2 | Stable | Active | Active | Active | Metabolite_Detected | COc1ccc2cc([C@H](C)C(=O)Oc3c(I)cc(C[C@H](N)C(=O)O)cc3I)ccc2c1 | 
3 | Stable | Not Active | Active | Active | Metabolite_Detected | N[C@@H](Cc1cc(I)c(Oc2cc(I)c(OC(=O)c3ccccc3O)c(I)c2)c(I)c1)C(=O)O | 
4 | Stable | Not Active | Not Active | Not Active | Metabolite_Detected | CC(C(=O)Oc1c(I)cc(Oc2c(I)cc(C[C@H](N)C(=O)O)cc2I)cc1I)c1cccc(C(=O)c2ccccc2)c1 (stereo not given in full) | Vmax [6]: 5.5 nmol/min/mg; Drug uptake [7]: 0.78 nmol/g
5 |  |  |  |  |  | CC(C(=O)O)c1cccc(C(=O)c2ccccc2)c1 (racemic) [KETOPROFEN] | Drug uptake [8]: 0.22 nmol/g
6 |  | Not Active |  |  |  | C[C@]12CC[C@@H]3c4ccc(OS(=O)(=O)O)cc4CC[C@H]3[C@@H]1CCC2=O [ESTRONE SULFURIC ACID] | Drug uptake [9]: Active; Drug uptake [10]: Active; Drug uptake [11]: Active; Drug uptake [12]: Active
7 |  |  | Not Active | Not Active |  | N[C@@H](Cc1cc(I)c(Oc2cc(I)c(O)c(I)c2)c(I)c1)C(=O)O [LEVOTHYROXINE] | Drug uptake [13]: Active; Drug uptake [14]: Active; Drug uptake [15]: Active; Drug uptake [16]: Active
8 | Stable | Not Active | Not Active | Not Active | Metabolite_Detected | CC(C(=O)Oc1c(I)cc(Oc2c(I)cc(C[C@H](N)C(=O)O)cc2I)cc1I)c1ccc(-c2ccccc2)c(F)c1 (stereo not given in full) | 
9 | Stable | Not Active | Active | Active | Metabolite_Detected | N[C@@H](Cc1cc(I)c(OC(=O)c2ccccc2O)c(I)c1)C(=O)O | 
10 | Stable | Not Active | Not Active | Not Active | Metabolite_Detected | CC(C(=O)Oc1c(I)cc(C[C@H](N)C(=O)O)cc1I)c1ccc(-c2ccccc2)c(F)c1 (stereo not given in full) | 
11 | Stable | Not Active | Active | Active | Metabolite_Detected | CC(C(=O)Oc1c(I)cc(C[C@H](N)C(=O)O)cc1I)c1cccc(C(=O)c2ccccc2)c1 (stereo not given in full) | Vmax [17]: 1.27 nmol/min/mg
